Measurements as given in ChEMBL document CHEMBL3112482, “Nonclassical antifolates, part 5. Benzodiazepine analogs as a new class of DHFR inhibitors: synthesis, antitumor testing and molecular modeling study” (Eur J Med Chem, 2014).

How the values were obtained:
Assay type in all cases: functional
M14 = assay: Growth inhibition of human M14 cells at 10 uM after 48 hrs; details: M14, 48 h, read-out: GI
In short: (§1)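 Single-dose primary screen in the NCI 60 human tumour cell line panel, run at the NCI facility. The panel covers nine subpanels: leukaemia, non-small cell lung, colon, CNS, melanoma, ovarian, renal, prostate and breast. Read-out was percent growth of treated cells, shown as a mean graph and reported as percent growth inhibition.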

Malme-3M = assay: Growth inhibition of human MALME-3M cells at 10 uM after 48 hrs; details: read-out: GI; in short: as §1
LOX IMVI = assay: Growth inhibition of human LOXIMVI cells at 10 uM after 48 hrs; details: read-out: GI; in short: as §1
U-251 = assay: Growth inhibition of human U251 cells at 10 uM after 48 hrs; details: U-251, 48 h, read-out: GI
In short: (§2)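 NCI 60-cell-line disease-oriented human tumor panel, single-dose primary screen at 10 µM. Data given as mean-graph percent growth of treated cells, reported as percent growth inhibition (GI %).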

SNB-75 = assay: Growth inhibition of human SNB75 cells at 10 uM after 48 hrs; details: SNB-75, 48 h, read-out: GI; in short: as §2
SNB-19 = assay: Growth inhibition of human SNB19 cells at 10 uM after 48 hrs; details: SNB-19, 48 h, read-out: GI; in short: as §2
[1] = Growth inhibition of human SF539 cells at 10 uM after 48 hrs; details: SF-539, 48 h, read-out: GI; in short: as §2
SF-268 = assay: Growth inhibition of human SF268 cells at 10 uM after 48 hrs; details: SF-268, 48 h, read-out: GI; in short: as §2
SF-295 = assay: Growth inhibition of human SF295 cells at 10 uM after 48 hrs; details: SF-295, 48 h, read-out: GI; in short: as §2
NCI-H322M = assay: Growth inhibition of human NCI-H322M cells at 10 uM after 48 hrs; details: read-out: GI; in short: as §1
NCI-H23 = assay: Growth inhibition of human NCI-H23 cells at 10 uM after 48 hrs; details: NCI-H23, 48 h, read-out: GI; in short: as §1
NCI-H226 = assay: Growth inhibition of human NCI-H226 cells at 10 uM after 48 hrs; details: NCI-H226, 48 h, read-out: GI; in short: as §1
HOP-62 = assay: Growth inhibition of human HOP62 cells at 10 uM after 48 hrs; details: HOP-62, 48 h, read-out: GI; in short: as §1
[2] = Growth inhibition of human EKVX cells at 10 uM after 48 hrs; details: read-out: GI; in short: as §1
A549 = assay: Growth inhibition of human A549 cells at 10 uM after 48 hrs; details: A549, 48 h, read-out: GI; in short: as §1
SR = assay: Growth inhibition of human SR cells at 10 uM after 48 hrs; details: read-out: GI; in short: as §2
K562 = assay: Growth inhibition of human K562 cells at 10 uM after 48 hrs; details: K562, 48 h, read-out: GI; in short: as §1
HL-60(TB) = assay: Growth inhibition of human HL-60(TB) cells at 10 uM after 48 hrs; details: HL-60, 48 h, read-out: GI
In short: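 NCI 60-cell-line human tumour panel covering nine subpanels (leukaemia, non-small cell lung, colon, CNS, melanoma, ovarian, renal, prostate, breast), run at the NCI facility. Primary screen tested a single dose of each compound. Read-out was percent growth of treated cells versus untreated cells, reported from the mean graph as percentage growth inhibition.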

T47D = assay: Growth inhibition of human T47D cells at 10 uM after 48 hrs; details: read-out: GI; in short: as §2
[3] = Growth inhibition of human Hs 578T cells at 10 uM after 48 hrs; details: read-out: GI; in short: as §1
MCF7 = assay: Growth inhibition of human MCF7 cells at 10 uM after 48 hrs; details: MCF7, 48 h, read-out: GI; in short: as §1
MDA-MB-231 = assay: Growth inhibition of human MDA-MB-231 cells at 10 uM after 48 hrs; details: MDA-MB-231, 48 h, read-out: GI; in short: as §1
DU-145 = assay: Growth inhibition of human DU145 cells at 10 uM after 48 hrs; details: DU-145, 48 h, read-out: GI; in short: as §1
PC-3 = assay: Growth inhibition of human PC3 cells at 10 uM after 48 hrs; details: PC-3, 48 h, read-out: GI; in short: as §1
TK-10 = assay: Growth inhibition of human TK10 cells at 10 uM after 48 hrs; details: TK-10, 48 h, read-out: GI; in short: as §2
[4] = Growth inhibition of human UO31 cells at 10 uM after 48 hrs; details: UO-31, 48 h, read-out: GI; in short: as §2
SN12C = assay: Growth inhibition of human SN12C cells at 10 uM after 48 hrs; details: read-out: GI; in short: as §2
[5] = Growth inhibition of human RXF393 cells at 10 uM after 48 hrs; details: RXF 393, 48 h, read-out: GI; in short: as §1
ACHN = assay: Growth inhibition of human ACHN cells at 10 uM after 48 hrs; details: read-out: GI; in short: as §1
A498 = assay: Growth inhibition of human A498 cells at 10 uM after 48 hrs; details: A498, 48 h, read-out: GI; in short: as §1
SK-OV-3 = assay: Growth inhibition of human SKOV3 cells at 10 uM after 48 hrs; details: SK-OV-3, 48 h, read-out: GI; in short: as §2
[6] = Growth inhibition of human NCI-ADR-RES cells at 10 uM after 48 hrs; details: read-out: GI; in short: as §1
[7] = Growth inhibition of human OVCAR5 cells at 10 uM after 48 hrs; details: OVCAR-5, 48 h, read-out: GI; in short: as §1
OVCAR-3 = assay: Growth inhibition of human OVCAR3 cells at 10 uM after 48 hrs; details: OVCAR-3, 48 h, read-out: GI; in short: as §1
[8] = Growth inhibition of human OVCAR4 cells at 10 uM after 48 hrs; details: OVCAR-4, 48 h, read-out: GI; in short: as §1
SK-MEL-5 = assay: Growth inhibition of human SK-MEL-5 cells at 10 uM after 48 hrs; details: SK-MEL-5, 48 h, read-out: GI; in short: as §2
SK-MEL-28 = assay: Growth inhibition of human SK-MEL-28 cells at 10 uM after 48 hrs; details: SK-MEL-28, 48 h, read-out: GI; in short: as §2

Compound | inhibition of growth at 10 µM (M14) [%] | inhibition of growth at 10 µM (Malme-3M) [%] | inhibition of growth at 10 µM (LOX IMVI) [%] | inhibition of growth at 10 µM (U-251) [%] | inhibition of growth at 10 µM (SNB-75) [%] | inhibition of growth at 10 µM (SNB-19) [%] | inhibition of growth at 10 µM [1] [%] | inhibition of growth at 10 µM (SF-268) [%] | inhibition of growth at 10 µM (SF-295) [%] | inhibition of growth at 10 µM (NCI-H322M) [%] | inhibition of growth at 10 µM (NCI-H23) [%] | inhibition of growth at 10 µM (NCI-H226) [%] | inhibition of growth at 10 µM (HOP-62) [%] | inhibition of growth at 10 µM [2] [%] | inhibition of growth at 10 µM (A549) [%] | inhibition of growth at 10 µM (SR) [%] | inhibition of growth at 10 µM (K562) [%] | inhibition of growth at 10 µM (HL-60(TB)) [%] | inhibition of growth at 10 µM (T47D) [%] | inhibition of growth at 10 µM [3] [%] | further results
COc1ccc(/C=C2\CCCC3=C(c4ccc(OC)cc4)Nc4ccccc4N=C32)cc1 | < 30 | < 30 | 42.6 | < 30 | < 30 | < 30 | < 30 | < 30 | < 30 | < 30 | < 30 | < 30 | < 30 | < 30 | < 30 | 46.1 | 49.1 | < 30 | < 30 | < 30 | inhibition of growth at 10 µM (MCF7): 44%; inhibition of growth at 10 µM (MDA-MB-231): < 30%; inhibition of growth at 10 µM (DU-145): < 30%; inhibition of growth at 10 µM (PC-3): < 30%; inhibition of growth at 10 µM (TK-10): < 30%; inhibition of growth at 10 µM [4]: < 30%; inhibition of growth at 10 µM (SN12C): < 30%; inhibition of growth at 10 µM [5]: < 30%; inhibition of growth at 10 µM (ACHN): < 30%; inhibition of growth at 10 µM (A498): < 30%; inhibition of growth at 10 µM (SK-OV-3): < 30%; inhibition of growth at 10 µM [6]: < 30%; inhibition of growth at 10 µM [7]: < 30%; inhibition of growth at 10 µM (OVCAR-3): < 30%; inhibition of growth at 10 µM [8]: < 30%; inhibition of growth at 10 µM (SK-MEL-5): < 30%; inhibition of growth at 10 µM (SK-MEL-28): < 30%
COc1ccc(/C=C2\CCCc3c2nc(N)nc3-c2ccc(OC)cc2)cc1 | < 30 | < 30 | < 30 | < 30 | < 30 | < 30 | < 30 | < 30 | < 30 | < 30 | < 30 | < 30 | < 30 | < 30 | < 30 | < 30 | < 30 | 32.2 | < 30 | < 30 | inhibition of growth at 10 µM (MCF7): < 30%; inhibition of growth at 10 µM (MDA-MB-231): < 30%; inhibition of growth at 10 µM (DU-145): < 30%; inhibition of growth at 10 µM (PC-3): < 30%; inhibition of growth at 10 µM (TK-10): < 30%; inhibition of growth at 10 µM [4]: < 30%; inhibition of growth at 10 µM (SN12C): < 30%; inhibition of growth at 10 µM [5]: < 30%; inhibition of growth at 10 µM (ACHN): < 30%; inhibition of growth at 10 µM (A498): < 30%; inhibition of growth at 10 µM (SK-OV-3): < 30%; inhibition of growth at 10 µM [6]: < 30%; inhibition of growth at 10 µM [7]: < 30%; inhibition of growth at 10 µM (OVCAR-3): < 30%; inhibition of growth at 10 µM [8]: < 30%; inhibition of growth at 10 µM (SK-MEL-5): 43.8%; inhibition of growth at 10 µM (SK-MEL-28): < 30%
